Results: ChEMBL document CHEMBL4619746, “Discovery and biological evaluation of proteolysis targeting chimeras (PROTACs) as an EGFR degraders based on osimertinib and lenalidomide” (Bioorg Med Chem Lett, 2020)
Active and inactive are the calls of the source. The rule behind the calls is not given here.

Legend:
[1] = test system: Protein cereblon/Epidermal growth factor receptor (Homo sapiens), P00533+Q96SW2 [L858R,T790M]; assay: Protac activity at CRBN/EGFR L858R/T790M mutant in human H1975 cells assessed as induction of degradation of EGFR at 10 uM incubated for 24 hrs by Western blot analysis; assay type: cell-based
Outline: (§1)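 PC9 (EGFR Del19) and H1975 (EGFR L858R/T790M) cells exposed to 10 μM compound for 24 h. Cell lysates analysed for EGFR protein by western blot.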

[2] = test system: Protein cereblon/Epidermal growth factor receptor (Homo sapiens), P00533+Q96SW2 [UNDEFINED MUTATION]; assay: Protac activity at CRBN/EGFR exon 19 deletion mutant in human PC9 cells assessed as increase in degradation of EGFR at 10 uM incubated for 24 hrs by Western blot analysis; assay type: cell-based; settings: PC-9; outline: as §1
[3] = test system: NCI-H1975; assay: Antiproliferative activity against human NCI-H1975 cells harboring EGFR L858R/T790M double mutant by MTT assay; assay type: functional, cell-based
Outline: (§2)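 MTT proliferation read-out in human NSCLC lines: PC9 (EGFR Del19), HCC827 (EGFR Del E746-A750) and H1975 (EGFR L858R/T790M). IC50 values are in μM and reported as mean ± SD from n = 3.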

[4] = test system: PC-9; assay: Antiproliferative activity against human PC9 cells harboring EGFRDel19 mutant by MTT assay; assay type: functional, cell-based; outline: as §2
[5] = test system: HCC827; assay: Antiproliferative activity against human HCC827 cells harboring EGFRDel19 mutant by MTT assay; assay type: functional, cell-based; outline: as §2
[6] = test system: Protein cereblon/Epidermal growth factor receptor (Homo sapiens), P00533+Q96SW2 [UNDEFINED MUTATION]; assay: Protac activity at CRBN/EGFR exon 19 deletion mutant in human PC9 cells assessed as induction of degradation of EGFR assessed as fold change in EGFR protein expression at 0.3 uM incubated for 48 hrs by Western blot analysis relative to control (reference value: 1); assay type: cell-based; settings: PC-9
Outline: (§3)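 Time course in PC9 cells at a fixed 0.3 μM. Cells harvested at the indicated time points and EGFR protein quantified by western blot relative to control.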

[7] = test system: Protein cereblon/Epidermal growth factor receptor (Homo sapiens), P00533+Q96SW2 [UNDEFINED MUTATION]; assay: Protac activity at CRBN/EGFR exon 19 deletion mutant in human PC9 cells assessed as induction of degradation of EGFR assessed as fold change in EGFR protein expression at 0.3 uM incubated for 24 hrs by Western blot analysis relative to control (reference value: 1); assay type: cell-based; settings: PC-9; outline: as §3
[8] = test system: Protein cereblon/Epidermal growth factor receptor (Homo sapiens), P00533+Q96SW2 [UNDEFINED MUTATION]; assay: Protac activity at CRBN/EGFR exon 19 deletion mutant in human PC9 cells assessed as induction of degradation of EGFR assessed as fold change in EGFR protein expression at 0.3 uM incubated for 12 hrs by Western blot analysis relative to control (reference value: 1); assay type: cell-based; settings: PC-9; outline: as §3
[9] = test system: Protein cereblon/Epidermal growth factor receptor (Homo sapiens), P00533+Q96SW2 [UNDEFINED MUTATION]; assay: Protac activity at CRBN/EGFR exon 19 deletion mutant in human PC9 cells assessed as induction of degradation of EGFR assessed as fold change in EGFR protein expression at 0.3 uM incubated for 3 hrs by Western blot analysis relative to control (reference value: 1); assay type: cell-based; settings: PC-9; outline: as §3
[10] = test system: Protein cereblon/Epidermal growth factor receptor (Homo sapiens), P00533+Q96SW2 [UNDEFINED MUTATION]; assay: Protac activity at CRBN/EGFR exon 19 deletion mutant in human PC9 cells assessed as induction of degradation of EGFR assessed as fold change in EGFR protein expression at 0.3 uM incubated for 1 hr by Western blot analysis relative to control (reference value: 1); assay type: cell-based; settings: PC-9; outline: as §3
[11] = test system: Protein cereblon/Epidermal growth factor receptor (Homo sapiens), P00533+Q96SW2 [UNDEFINED MUTATION]; assay: Protac activity at CRBN/EGFR exon 19 deletion mutant in human PC9 cells assessed as induction of degradation of EGFR at 0.3 uM incubated for 6 hrs by Western blot analysis relative to control; assay type: cell-based; settings: PC-9; outline: as §3
[12] = test system: Protein cereblon/Epidermal growth factor receptor (Homo sapiens), P00533+Q96SW2 [UNDEFINED MUTATION]; assay: Protac activity at CRBN/EGFR exon 19 deletion mutant in human PC9 cells assessed as induction of degradation of EGFR by measuring fold change in EGFR protein expression at 0.1 uM incubated for 6 hrs by Western blot analysis relative to control (reference value: 1); assay type: cell-based; settings: PC-9
Outline: (§4)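 PC9 cells (EGFR Del19) exposed for 6 h to six concentrations from 0.1 μM to 10 μM. EGFR protein measured by western blot relative to untreated control. DC50 and Dmax derived from the concentration-response.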

[13] = test system: Protein cereblon/Epidermal growth factor receptor (Homo sapiens), P00533+Q96SW2 [UNDEFINED MUTATION]; assay: Protac activity at CRBN/EGFR exon 19 deletion mutant in human PC9 cells assessed as induction of degradation of EGFR by measuring fold change in EGFR protein expression at 0.3 uM incubated for 6 hrs by Western blot analysis relative to control (reference value: 1); assay type: cell-based; settings: PC-9; outline: as §4
[14] = test system: Protein cereblon/Epidermal growth factor receptor (Homo sapiens), P00533+Q96SW2 [UNDEFINED MUTATION]; assay: Protac activity at CRBN/EGFR exon 19 deletion mutant in human PC9 cells assessed as induction of degradation of EGFR by measuring fold change in EGFR protein expression at 1 uM incubated for 6 hrs by Western blot analysis relative to control (reference value: 1); assay type: cell-based; settings: PC-9; outline: as §4
[15] = test system: Protein cereblon/Epidermal growth factor receptor (Homo sapiens), P00533+Q96SW2 [UNDEFINED MUTATION]; assay: Protac activity at CRBN/EGFR exon 19 deletion mutant in human PC9 cells assessed as induction of degradation of EGFR by measuring fold change in EGFR protein expression at 3 uM incubated for 6 hrs by Western blot analysis relative to control (reference value: 1); assay type: cell-based; settings: PC-9; outline: as §4
[16] = test system: Protein cereblon/Epidermal growth factor receptor (Homo sapiens), P00533+Q96SW2 [UNDEFINED MUTATION]; assay: Protac activity at CRBN/EGFR exon 19 deletion mutant in human PC9 cells assessed as induction of degradation of EGFR by measuring fold change in EGFR protein expression at 10 uM incubated for 6 hrs by Western blot analysis relative to control (reference value: 1); assay type: cell-based; settings: PC-9; outline: as §4
[17] = test system: Protein cereblon/Epidermal growth factor receptor (Homo sapiens), P00533+Q96SW2 [UNDEFINED MUTATION]; assay: (§5) Protac activity at CRBN/EGFR exon 19 deletion mutant in human PC9 cells assessed as induction of degradation of EGFR incubated for 6 hrs by Western blot analysis; assay type: cell-based; settings: PC-9; outline: as §4
[18] = target: Protein cereblon/Epidermal growth factor receptor (Homo sapiens, UniProt P00533+Q96SW2); assay: as §5; assay type: cell-based; settings: pc-9; outline: as §4
[19] = test system: Protein cereblon/Epidermal growth factor receptor (Homo sapiens), P00533+Q96SW2 [UNDEFINED MUTATION]; assay: Protac activity at CRBN/EGFR exon 19 deletion mutant in human PC9 cells assessed as induction of degradation of EGFR at 0.3 uM pretreated with proteasome inhibitor, MG-132 for 2 hrs followed by incubation with compound for 6 hrs by Western blot analysis; assay type: cell-based; settings: PC-9
Outline: (§6)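 PC9 cells pretreated for 2 h with proteasome inhibitor MG-132 (10 μM) or lenalidomide (10 μM), then given 0.3 μM PROTAC for 6 h. EGFR levels read by western blot.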

[20] = test system: Protein cereblon/Epidermal growth factor receptor (Homo sapiens), P00533+Q96SW2 [UNDEFINED MUTATION]; assay: Protac activity at CRBN/EGFR exon 19 deletion mutant in human PC9 cells assessed as induction of degradation of EGFR at 0.3 uM pretreated with proteasome inhibitor, lenalidomide for 2 hrs followed by incubation with compound for 6 hrs by Western blot analysis; assay type: cell-based; settings: PC-9; outline: as §6
[21] = test system: Protein cereblon/Epidermal growth factor receptor (Homo sapiens), P00533+Q96SW2 [UNDEFINED MUTATION]; assay: Protac activity at CRBN/EGFR exon 19 deletion mutant in human PC9 cells assessed as induction of degradation of EGFR at 0.3 uM incubated for 24 hrs by DAPI-staining based immunofluorescence microscopy; assay type: cell-based; settings: PC-9
[22] = test system: PC-9; assay: Induction of cell cycle arrest in human PC9 cells harboring EGFRDel19 mutant assessed as accumulation in G0/G1 phase at 0.5 uM incubated for 24 hrs by confocal microscopy; assay type: functional, cell-based
Outline: (§7)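 PC9 cells were exposed to 0.5 μM test agent for 24 h. Cell cycle distribution and apoptosis were then read on an ImageXpress Micro Confocal/Widefield high-content imaging system.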

[23] = test system: PC-9; assay: Induction of apoptosis in human PC9 cells harboring EGFRDel19 mutant at 0.5 uM incubated for 24 hrs by confocal microscopy relative to control; assay type: functional; outline: as §7

Compound: C=CC(=O)Nc1cc(Nc2nccc(-c3cn(C)c4ccccc34)n2)c(OC)cc1N(C)CCN(C)CCOCCOCCOCC(=O)Nc1cccc2c1CN(C1CCC(=O)NC1=O)C2=O (stereo not drawn)
- Activity [1]: Active
- Activity [2]: Active
- IC50 [3]: 1700 nM
- IC50 [4]: 1120 nM
- IC50 [5]: 1610 nM

Compound: C=CC(=O)Nc1cc(Nc2nccc(-c3cn(C)c4ccccc34)n2)c(OC)cc1N(C)CCN(C)CCOCCOCCOCCOCC(=O)Nc1cccc2c1CN(C1CCC(=O)NC1=O)C2=O (stereo not drawn)
- fold change (FC) [6]: 0.57
- fold change (FC) [7]: 0.52
- fold change (FC) [8]: 1.39
- fold change (FC) [9]: 1.01
- fold change (FC) [10]: 0.96
- Emax [11]: 56 to 68%
- fold change (FC) [12]: 0.61
- fold change (FC) [13]: 0.32 to 0.44
- fold change (FC) [14]: 0.82
- fold change (FC) [15]: 0.49
- fold change (FC) [16]: 0.39
- Activity [17]: Dose-dependent effect
- DC50 [18]: 161 nM
- Activity [1]: Active
- Activity [2]: Active
- IC50 [3]: 657 nM
- IC50 [4]: 413 nM
- IC50 [5]: 1340 nM
- Activity [19]: inactive
- Activity [20]: inactive
- Activity [21]: Active
- Activity [22]: Active
- Activity [23]: 38.6%

Compound: C=CC(=O)Nc1cc(Nc2nccc(-c3cn(C)c4ccccc34)n2)c(OC)cc1N(C)CCN(C)CCOCCOCC(=O)Nc1cccc2c1CN(C1CCC(=O)NC1=O)C2=O (stereo not drawn)
- Activity [1]: Active
- Activity [2]: Active
- IC50 [3]: 1390 nM
- IC50 [4]: 1420 nM
- IC50 [5]: 1870 nM
